Data taken from ChEMBL document CHEMBL1123250, “Chloroalanyl antibiotic peptides: antagonism of their antimicrobial effects by L-alanine and L-alanyl peptides in gram-negative bacteria” (1986).
Converted amounts (≈) assume the structure as drawn.

How the values were obtained:
Assay type in all cases: functional
Shigella flexneri = assay: Compound was tested for antibacterial activity against Shigella flexneri
Procedure, shortened: (§1)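 Agar dilution MIC on defined peptide susceptibility agar. Inoculum made by growing overnight in liquid peptide susceptibility medium, then diluting to about 1 × 10^7 cfu/mL. Applied by Steers replicator to plates carrying serial 2-fold peptide dilutions. Incubated overnight at 37 °C. MIC = lowest concentration allowing growth of fewer than 10 colonies after 16-18 h.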

Enterobacter cloacae = assay: Compound was tested for antibacterial activity against Enterobacter cloacae; procedure, shortened: as §1
Streptococcus pyogenes = assay: Compound was tested for antibacterial activity against Streptococcus pyogenes
Procedure, shortened: (§2)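 Inoculum made from colonies grown overnight on chocolate or blood agar, resuspended in liquid medium to 10' cfu/mL. Applied by Steers replicator to serial 2-fold peptide dilutions. Incubated overnight at 37 °C under 7% CO2. MIC = lowest concentration giving fewer than 10 colonies at 16-18 h.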

Haemophilus influenzae = assay: Compound was tested for antibacterial activity against Hemophilus influenzae; procedure, shortened: as §2
Staphylococcus aureus = assay: Compound was tested for antibacterial activity against Staphylococcus aureus; procedure, shortened: as §1
[1] = system: Staphylococcus epidermidis; assay: Compound was tested for antibacterial activity against Staphylococcus epidermidis; procedure, shortened: as §1
Escherichia coli = assay: Compound was tested for antibacterial activity against Escherichia coli; procedure, shortened: as §1
Proteus mirabilis = assay: Compound was tested for antibacterial activity against Proteus mirabilis; procedure, shortened: as §1
Enterococcus faecalis = assay: Compound was tested for antibacterial activity against Streptococcus faecalis; procedure, shortened: as §1
Morganella morganii = assay: Compound was tested for antibacterial activity against Morganella morganii; procedure, shortened: as §1
Streptococcus agalactiae = assay: Compound was tested for antibacterial activity against Streptococcus agalactiae; procedure, shortened: as §2

- MIC (Shigella flexneri): > 100 µg/mL
- MIC (Enterobacter cloacae): > 100 µg/mL
- MIC (Streptococcus pyogenes): 25 µg/mL (≈ 76.7 µM)
- MIC (Haemophilus influenzae): > 100 µg/mL
- MIC (Staphylococcus aureus): 0.05 µg/mL (≈ 0.153 µM)
- MIC [1]: 0.025 µg/mL (≈ 0.0767 µM)
- MIC (Escherichia coli): > 100 µg/mL
- MIC (Proteus mirabilis): > 100 µg/mL
- MIC (Enterococcus faecalis): 6.25 µg/mL (≈ 19.2 µM)
- MIC (Morganella morganii): > 100 µg/mL
- MIC (Streptococcus agalactiae): < 0.1 µg/mL
Structure (SMILES): CSCC[C@H](N)C(=O)N[C@@H](C)C(=O)N[C@@H](CCl)C(=O)O
